Active and inactive are the calls of the source.
How the values were obtained:
Schistosoma mansoni [1] = assay: Antischistosomal activity against adult stage of Schistosoma mansoni assessed as effect on parasite motility after 72 hrs by microscopic method; assay type: functional, organism-based
Outline: (§1)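 Mice were infected percutaneously with 200 cercariae, and adults were recovered by portal perfusion at seven weeks. Three worm pairs per well in modified DMEM with 10% FCS were given compound at 50, 25, 12.5 and 6.25 µM final (0.3% DMSO) for 72 hr at 37 °C, 5% CO2. Controls were DMSO and auranofin. Worms were scored manually by microscopy at 24, 48 and 72 hr. Experiments were run in duplicate.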

[2] = Selectivity index, ratio of IC50 for human HepG2 cells to IC50 for newly excysted juveline stage of Fasciola hepatica Italian assessed as effect on parasite motility; assay type: toxicity; settings: read-out: Ratio IC50
Outline: (§2)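 Selectivity index was calculated as the CC50 from the HepG2 or MDBK MTT assay divided by the F. hepatica NEJ phenotype or motility IC50 from the 72 hr manual scoring assay.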

[3] = Selectivity index, ratio of IC50 for MDBK cells to IC50 for newly excysted juveline stage of Fasciola hepatica Italian assessed as effect on parasite motility; assay type: toxicity; settings: cattle, read-out: Ratio IC50; outline: as §2
Schistosoma mansoni [4] = assay: Antischistosomal activity against schistosomula of Schistosoma mansoni assessed as effect on parasite phenotype by throughput high content image analysis; assay type: functional, organism-based
Outline: (§3)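 Puerto Rican (NMRI) strain cercariae were mechanically transformed to schistosomula. About 120 larvae were co-cultured with compound for 72 hr at 37 °C, 5% CO2, at 0.625% DMSO final. Controls were DMSO and auranofin. Motility and phenotype were scored by automated image analysis, with a hit threshold of ≤-0.15 (phenotype) and ≤-0.35 (motility) in ≥70% of larvae. Runs were in duplicate, and IC50 was estimated from dose-response curves.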

[5] = Selectivity index, ratio of IC50 for MDBK cells to IC50 for newly excysted juveline stage of Fasciola hepatica Italian assessed as effect on parasite phenotype; assay type: toxicity; settings: cattle, read-out: Ratio IC50; outline: as §2
Schistosoma mansoni [6] = assay: Antischistosomal activity against schistosomula of Schistosoma mansoni at 25 uM by throughput high content image analysis; assay type: functional, organism-based; outline: as §3
Fasciola hepatica [7] = assay: Antifasciola activity against immature stage of Fasciola hepatica Italian assessed as effect on parasite motility after 72 hrs; assay type: functional, organism-based
Schistosoma mansoni [8] = assay: Antischistosomal activity against adult stage of Schistosoma mansoni at 50 uM after 24 to 72 hrs by microscopic method; assay type: functional, organism-based; outline: as §1
[9] = Cytotoxicity against human HepG2 cells after 24 hrs by MTT assay; assay type: cell-based
Outline: (§4)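 Cells were grown to about 80% confluence (HepG2 in BME, MDBK in EMEM, each with 10% FBS). They were seeded at 2.5 x10^4 per well and rested 24 hr, then exposed 24 hr to compound at 100–0.01 µM (1.25% DMSO). Controls were DMSO and 1% Triton X-100. Viability was read by MTT, and CC50 came from dose-response curves run in triplicate.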

Fasciola hepatica [10] = assay: Antifasciola activity against newly excysted juveline stage of Fasciola hepatica Italian assessed as effect on parasite motility after 72 hrs; assay type: functional, organism-based
Outline: (§5)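 NEJs came from Italian-strain metacercariae, excysted either by pepsin/HCl or by needle rupture, then 1 hr in sodium tauroglycocholate. They were plated at 25 per well in RPMI-1640 with 1% FCS. Screening was at 25 and 12.5 µM, then titration from 10 to 0.625 µM (0.16% DMSO). Controls were DMSO and 10 µM triclabendazole. Motility and phenotype were scored at 72 hr, with IC50 from dose-response curves.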

Fasciola hepatica [11] = assay: Antifasciola activity against immature stage of Fasciola hepatica Italian assessed as sloughing of tegument at 13.3 uM after 72 hrs by osmium tetroxide staining-based scanning electron microscopic method; assay type: functional, organism-based
Fasciola hepatica [12] = assay: Antifasciola activity against newly excysted juveline stage of Fasciola hepatica Italian assessed as effect on parasite phenotype after 72 hrs; assay type: functional, organism-based; outline: as §5
[13] = Selectivity index, ratio of IC50 for human HepG2 cells to IC50 for antischistosomal activity against schistosomula of Schistosoma mansoni assessed as effect on parasite motility; assay type: toxicity; settings: read-out: Ratio IC50
Outline: (§6)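 Selectivity index was calculated as the CC50 from the HepG2 or MDBK MTT assay divided by the schistosomula phenotype or motility IC50 from the 72 hr image-based screen.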

Schistosoma mansoni [14] = assay: Antischistosomal activity against adult stage of Schistosoma mansoni assessed as appearance of smaller eggs at 6.25 uM after 72 hrs by fluorescence microscopic method; assay type: functional, organism-based
Outline: (§7)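 Adult worm pairs from infected MF-1 mice were cultured 72 hr at 37 °C, 5% CO2, in modified DMEM with 10% FCS. At 72 hr, eggs were collected from each well, counted, pelleted at 200 x g, fixed in 10% formaldehyde in PBS, and viewed under natural light and a GFP filter.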

Schistosoma mansoni [15] = assay: Antischistosomal activity against adult stage of Schistosoma mansoni assessed as appearance of abnormal shaped eggs at 6.25 uM after 72 hrs by fluorescence microscopic method; assay type: functional, organism-based; outline: as §7
Schistosoma mansoni [16] = assay: Antischistosomal activity against schistosomula of Schistosoma mansoni assessed as effect on parasite motility by throughput high content image analysis; assay type: functional, organism-based; outline: as §3
Schistosoma mansoni [17] = assay: Antischistosomal activity against male adult stage of Schistosoma mansoni assessed as tegumental disruption throughtout the whole body at 25 uM after 72 hrs by osmium tetroxide staining-based scanning electron microscopic method; assay type: functional, organism-based
[18] = Selectivity index, ratio of IC50 for human HepG2 cells to IC50 for antischistosomal activity against schistosomula of Schistosoma mansoni assessed as effect on parasite phenotype; assay type: toxicity; settings: read-out: Ratio IC50; outline: as §6
[19] = Selectivity index, ratio of IC50 for MDBK cells to IC50 for antischistosomal activity against schistosomula of Schistosoma mansoni assessed as effect on parasite motility; assay type: toxicity; settings: cattle, read-out: Ratio IC50; outline: as §6
[20] = Cytotoxicity against MDBK cells after 24 hrs by MTT assay; assay type: cell-based, Bos taurus; settings: cattle; outline: as §4
Schistosoma mansoni [21] = assay: Antischistosomal activity against schistosomula of Schistosoma mansoni at 10 uM by throughput high content image analysis; assay type: functional, organism-based; outline: as §3
Schistosoma mansoni [22] = assay: Antischistosomal activity against adult stage of Schistosoma mansoni assessed as loss of lateral spine in eggs at 6.25 uM after 72 hrs by fluorescence microscopic method; assay type: functional, organism-based; outline: as §7
Schistosoma mansoni [23] = assay: Antischistosomal activity against female adult stage of Schistosoma mansoni assessed as loss of spinous tubercles natural shape at 25 uM after 72 hrs by osmium tetroxide staining-based scanning electron microscopic method; assay type: functional, organism-based
[24] = Selectivity index, ratio of IC50 for human HepG2 cells to IC50 for newly excysted juveline stage of Fasciola hepatica Italian assessed as effect on parasite phenotype; assay type: toxicity; settings: read-out: Ratio IC50; outline: as §2
Schistosoma mansoni [25] = assay: Antischistosomal activity against male adult stage of Schistosoma mansoni assessed as loss of spinous tubercles natural shape at 25 uM after 72 hrs by osmium tetroxide staining-based scanning electron microscopic method; assay type: functional, organism-based
Schistosoma mansoni [26] = assay: Antischistosomal activity against adult stage of Schistosoma mansoni assessed as irregular auto-fluorescence of eggs at 6.25 uM after 72 hrs by fluorescence microscopic method; assay type: functional, organism-based; outline: as §7
Schistosoma mansoni [27] = assay: Antischistosomal activity against adult stage of Schistosoma mansoni assessed as effect on parasite motility up to 12.5 uM after 72 hrs by microscopic method; assay type: functional, organism-based; outline: as §1
Schistosoma mansoni [28] = assay: Antischistosomal activity against schistosomula of Schistosoma mansoni at 1 uM by throughput high content image analysis; assay type: functional, organism-based
Schistosoma mansoni [29] = assay: Antischistosomal activity against female adult stage of Schistosoma mansoni assessed as tegumental disruption throughtout the whole body at 25 uM after 72 hrs by osmium tetroxide staining-based scanning electron microscopic method; assay type: functional, organism-based
Fasciola hepatica [30] = assay: Antifasciola activity against immature stage of Fasciola hepatica Italian assessed as loss of spines on ventral surface at 13.3 uM after 72 hrs by osmium tetroxide staining-based scanning electron microscopic method; assay type: functional, organism-based
Fasciola hepatica [31] = assay: Antifasciola activity against immature stage of Fasciola hepatica Italian assessed as exposure of basal lamina at 13.3 uM after 72 hrs by osmium tetroxide staining-based scanning electron microscopic method; assay type: functional, organism-based
Fasciola hepatica [32] = assay: Antifasciola activity against adult stage of Fasciola hepatica Italian assessed as effect on parasite motility after 72 hrs; assay type: functional, organism-based
[33] = Selectivity index, ratio of IC50 for MDBK cells to IC50 for antischistosomal activity against schistosomula of Schistosoma mansoni assessed as effect on parasite phenotype; assay type: toxicity; settings: cattle, read-out: Ratio IC50; outline: as §6
Fasciola hepatica [34] = assay: Antifasciola activity against adult stage of Fasciola hepatica Italian assessed as decoration of ventral surface by swollen tegumantal ridges and smaller spines at 40 uM after 72 hrs by osmium tetroxide staining-based scanning electron microscopic method; assay type: functional, organism-based

`CC1(C)CCC[C@]2(C)c3ccc(O)cc3CC[C@@H]12` showed an IC50 (Schistosoma mansoni [1]) of 19.9 µM, a selectivity ratio [2] of 10.2 and a selectivity ratio [3] of 13. For the same compound, the IC50 (Schistosoma mansoni [4]) was 6.8 µM, the selectivity ratio [5] was 10.2 and the Activity (Schistosoma mansoni [6]) was “Active”. The IC50 (Fasciola hepatica [7]) was 10.4 µM, the Activity (Schistosoma mansoni [8]) was “Active” and the CC50 at 24 h [9] was 25.6 µM. For the same compound, the IC50 (Fasciola hepatica [10]) was 2.5 µM, the Activity (Fasciola hepatica [11]) was “Active” and the IC50 (Fasciola hepatica [12]) was 3.2 µM. For the same compound, the selectivity ratio [13] was 4.1, the Activity (Schistosoma mansoni [14]) was “Active” and the Activity (Schistosoma mansoni [15]) was “Active”. The IC50 (Schistosoma mansoni [16]) was 6.3 µM, the Activity (Schistosoma mansoni [17]) was “Active” and the selectivity ratio [18] was 3.8. For the same compound, the selectivity ratio [19] was 5.2, the CC50 at 24 h [20] was 32.5 µM and the Activity (Schistosoma mansoni [21]) was “Active”. The Activity (Schistosoma mansoni [22]) was “Active”, the Activity (Schistosoma mansoni [23]) was “Active” and the selectivity ratio [24] was 8. The Activity (Schistosoma mansoni [25]) was “Active”, the Activity (Schistosoma mansoni [26]) was “Active” and the Activity (Schistosoma mansoni [27]) was “Active”. For the same compound, the Activity (Schistosoma mansoni [28]) was “inactive”, the Activity (Schistosoma mansoni [29]) was “Active” and the Activity (Fasciola hepatica [30]) was “Active”. For the same compound, the Activity (Fasciola hepatica [31]) was “Active”, the IC50 (Fasciola hepatica [32]) was 28.4 µM and the selectivity ratio [33] was 4.8. For the same compound, the Activity (Fasciola hepatica [34]) was “Active”.

Reference: ChEMBL document CHEMBL4152233, “Design, synthesis and anthelmintic activity of 7-keto-sempervirol analogues” (Eur J Med Chem, 2018)
